Experimental findings from ChEMBL document CHEMBL5038594, “Structural Fine-Tuning of Desmuramylpeptide NOD2 Agonists Defines Their In Vivo Adjuvant Activity” (J Med Chem, 2021) are described below.

Activity calls are given as the source filed them. No cut-off for these calls is given here.

Series [1] deals with MEC1. Description: Cytotoxicity against human MEC-1 cells cocultured with human PBMC cells assessed as inhibition of cell proliferation at 1 uM incubated with PBMC cells for 18 hrs followed by co-incubation with MEC-1 cells for 4 hrs by SYTOX blue staining based flow cytometric analysis. It is filed as functional. An outline of the steps: (§1)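 Effector cells are freshly Ficoll-isolated human PBMCs, 4 × 10^5 per well, pretreated 18 h with compound or 0.1% DMSO. CFSE-labelled K562 or MEC1 targets, 1 × 10^4 per well, are then added at 40:1 effector:target ratio and co-incubated 4 h at 37 °C. Dead targets are CFSE+/Sytox blue+ by flow cytometry. Results are relative to vehicle. Duplicates; three (MEC1) or four (K562) independent experiments. One-way ANOVA with Dunnett.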
For orientation: A flow cytometer gives signals particle by particle.

The subject of series [2] is K562. Kind of series: Cytotoxicity against human K562 cells cocultured with human PBMC cells assessed as inhibition of cell proliferation at 1 uM incubated with PBMC cells for 18 hrs followed by co-incubation with K562 cells for 4 hrs by SYTOX blue staining based flow cytometric analysis. It is filed as functional. An outline of the steps: as §1
The subject of series [3] is PBMC. Kind of series: Immunostimulatory activity in human PBMC cells assessed as increase in LPS-induced IL-6 production at 2 uM incubated for 18 hrs by flow cytometry analysis. The format is functional, cell-based. An outline of the steps: (§2)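 Human PBMCs from healthy donors, 1 × 10^6 cells/mL in RPMI 1640 with 10% FBS, treated with 2 μM compound or 0.1% DMSO, without or with LPS 10 ng/mL, for 18 h at 37 °C. Supernatant cytokines quantified by cytometric bead array (human inflammatory panel) on a flow cytometer against recombinant standards. Four independent donors. Repeated-measures one-way ANOVA with Dunnett.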

Series [4] deals with PBMC. Kind of series: Immunostimulatory activity in human PBMC cells assessed as increase in LPS-induced TNF-alpha production at 2 uM incubated for 18 hrs by flow cytometry analysis. The format is functional, cell-based. An outline of the steps:
as §2

The test system of series [5] is Mus musculus. Kind of series: Immuno-adjuvant activity in NIH/OlaHsd mouse assessed as increase in ovalbumin specific IgG production in sera at 0.15 micromol administered subcutaneously on day 1 and as booster dose on day 21 and 28 with ovalbumin loaded liposomes by ELISA. As to conditions: dose 0.15 µmol, time 28.0 day. It is filed as functional, organism-based. Put shortly: (§3)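 Groups of 5 female NIH/OlaHsd mice, 2.0–2.5 months old, immunized with ovalbumin-loaded liposomes (10 μg ovalbumin per dose) containing 0.15 μmol adjuvant per dose. Liposomes were neutral (PC–cholesterol 7:5), anionic (PC–cholesterol–dicetylphosphate 7:5:1) or mannosylated (PC–cholesterol–mannose-PEG-PA 7:5:0.5). Serum ovalbumin-specific IgG, IgG1 and IgG2a measured 1 week after the second booster. Mean ± SEM.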
In general terms: ELISA stands for enzyme-linked immunosorbent assay.

Series [6] deals with T1, Nucleotide-binding oligomerization domain-containing protein 1 (Homo sapiens) (UniProt Q9Y239).
T1 sequence (whole entry): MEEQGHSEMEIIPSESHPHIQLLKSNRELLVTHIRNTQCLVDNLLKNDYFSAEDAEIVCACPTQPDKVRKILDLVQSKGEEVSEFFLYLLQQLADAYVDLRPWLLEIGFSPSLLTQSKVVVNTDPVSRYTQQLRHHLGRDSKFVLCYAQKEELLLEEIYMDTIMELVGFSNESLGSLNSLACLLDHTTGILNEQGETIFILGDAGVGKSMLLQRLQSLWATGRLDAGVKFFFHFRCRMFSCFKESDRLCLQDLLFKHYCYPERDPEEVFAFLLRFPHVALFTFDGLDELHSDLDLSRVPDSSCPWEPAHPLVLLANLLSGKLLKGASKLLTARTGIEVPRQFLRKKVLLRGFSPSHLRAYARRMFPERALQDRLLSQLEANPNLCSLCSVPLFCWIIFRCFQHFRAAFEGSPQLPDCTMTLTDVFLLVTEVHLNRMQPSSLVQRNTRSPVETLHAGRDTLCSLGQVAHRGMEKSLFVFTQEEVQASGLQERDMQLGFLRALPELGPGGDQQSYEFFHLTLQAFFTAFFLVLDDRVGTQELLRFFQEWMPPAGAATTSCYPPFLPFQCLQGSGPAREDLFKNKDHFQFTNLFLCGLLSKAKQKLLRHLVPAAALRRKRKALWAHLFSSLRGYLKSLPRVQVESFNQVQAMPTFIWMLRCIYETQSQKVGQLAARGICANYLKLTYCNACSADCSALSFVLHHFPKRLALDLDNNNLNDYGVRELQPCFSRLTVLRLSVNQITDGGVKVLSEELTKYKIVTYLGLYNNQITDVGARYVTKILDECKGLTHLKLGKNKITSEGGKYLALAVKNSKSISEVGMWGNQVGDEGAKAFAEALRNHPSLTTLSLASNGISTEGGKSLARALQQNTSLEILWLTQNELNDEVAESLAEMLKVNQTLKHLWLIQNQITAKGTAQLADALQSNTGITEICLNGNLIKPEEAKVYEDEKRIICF
Description: Agonist activity at NOD1 in HEK-Blue hNOD2 cells assessed as increase in NFkappaB transactivation-mediated SEAP activity measured after 18 hrs by spectrophotometric method. The format is cell-based. The following applies: HEK-Blue hNOD1, in the assay text read “HEK-Blue hNOD1 cells” for “HEK-Blue hNOD2 cells”. Put shortly: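 Counter-screen in HEK-Blue NOD1 cells (HEK293 stably expressing human NOD1 plus an NF-κB-inducible SEAP reporter), seeded at 2.5 × 10^5 cells/mL in HEK-Blue detection medium. Compounds at 2 μM versus 0.1% DMSO vehicle, 18 h at 37 °C, 5% CO2. SEAP read as absorbance at 630 nm. Duplicates, at least two independent experiments.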

Series [7] concerns K562. Description: Cytotoxicity against human K562 cells cocultured with human PBMC cells assessed as inhibition of cell proliferation at 10 uM incubated with PBMC cells for 18 hrs followed by co-incubation with K562 cells for 4 hrs by SYTOX blue staining based flow cytometric analysis. It is filed as functional. An outline of the steps:
as §1

The nature of series [8]: Cytotoxicity against HEK-Blue hNOD2 cells assessed as reduction in metabolic activity at 20 uM incubated for 18 hrs by MTS assay. The format is toxicity, cell-based. The following applies: human, hek-blue hnod2, 18 h. Put shortly:
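HEK-Blue NOD2 cells, 40 000 per well, exposed to 20 μM compound or 0.1% DMSO for 18 h at 37 °C, 5% CO2. Metabolic activity measured by MTS (CellTiter 96 AQueous One) reagent. Duplicates, two independent biological replicates.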
A general note: Tetrazolium assays rely on reduction of a dye to a coloured formazan, in cell work by metabolically active cells.

For series [9], the system named is Mus musculus. Description: Immuno-adjuvant activity in NIH/OlaHsd mouse assessed as increase in ovalbumin specific […] associated IgG2a production in sera at 0.15 micromol administered subcutaneously on day 1 and as booster dose on day 21 and 28 with ovalbumin loaded liposomes by ELISA. It is filed as functional, organism-based. The following applies: dose 0.15 µmol, time 28.0 day. An outline of the steps:
as §3

The subject of series [10] is MEC1. Kind of series: Cytotoxicity against human MEC-1 cells cocultured with human PBMC cells assessed as inhibition of cell proliferation at 100 nM incubated with PBMC cells for 18 hrs followed by co-incubation with MEC-1 cells for 4 hrs by SYTOX blue staining based flow cytometric analysis. The format is functional. An outline of the steps:
as §1

Series [11] concerns PBMC. Kind of series: Immunostimulatory activity in human PBMC cells assessed as increase in TNF-alpha production at 2 uM incubated for 18 hrs by flow cytometry analysis. It is filed as functional, cell-based. Put shortly: as §2

Consider `CCCCCCCCCCCCCCCCCC(=O)Oc1ccc(/C=C/C(=O)NCC(=O)N[C@H](C(=O)N[C@H](CCC(=O)OCC)C(=O)OCC)C(C)C)cc1OC`, for which the result (in the series on MEC1 [1]; in series [6]; in the series with MEC1 [10]; in the series on PBMC [11]) was inactive. Further, the result in the series with K562 [2], in the series with PBMC [3], in the series on PBMC [4], in the series with Mus musculus [5], in the series on K562 [7] and in the series on Mus musculus [9] was Active. In series [8], the Activity result is “Non-Toxic”.
